The subject of data set [1] is MIA PaCa-2. Put plainly: Cytotoxicity against human MIA PaCa-2 cells measured after 72 hrs by MTT assay. It counts as functional, cell-based. The conditions noted are these: MIA PaCa-2, 72 h. In short, it runs like this: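 Cells were kept in RPMI 1640 with 10% FBS at 37 °C, 5% CO₂, under 35 passages. Cells were seeded, attached overnight and treated with compound or DMSO for 72 h. MTT was added at 0.3 mg/mL for 3 h, then dissolved in DMSO and read as absorbance at 570 nm. IC50 was fitted from the curve. Values are mean ± sd of three independent experiments.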
Background: Formazan colour is commonly taken as a measure of viable cells.

The target of data set [2] is Signal transducer and activator of transcription 3 (Homo sapiens) (UniProt P40763). Put plainly: Inhibition of STAT3 phosphorylation in human PANC-1 cells at 1.2 to 1.8 uM measured after 4 hrs by Western blot analysis. In kind it is cell-based. Particulars: dose microM 1.2-1.8, time 4.0 hrs. In short, it runs like this:
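Cells were treated 4 h at the stated concentrations and lysed in RIPA with protease and phosphatase inhibitors. 25 μg protein was resolved on 10% SDS gels, transferred to PVDF and probed for STAT3, pSTAT3, pH2AX and GAPDH. Detection used fluorescent secondary antibodies, with normalisation to loading control.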

Data set [3] concerns MIA PaCa-2. The data set can be described thus: Inhibition of colony formation in human MIA PaCa-2 cells at 0.5 to 2 uM measured after 7 to 9 days in presence of N-acetylcysteine by crystal violet staining based assay. The conditions noted are these: dose microM 0.5-2, time day 7-9. In kind it is functional, cell-based. Summed up:
(§1)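 Cells seeded overnight in 96-well plates at 300 cells/well (MIA PaCa-2) or 600 cells/well (BxPC-3), in RPMI 1640 with 10% FBS. Inhibitor added 1 h before compound, then continuous exposure for 7–9 days until control wells were 80–90% confluent. Stained with 0.05% crystal violet for 30 min, imaged after overnight drying and quantified.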

Data set [4] concerns MIA PaCa-2. Put plainly: Induction of reactive oxygen species in human MIA PaCa-2 cells assessed as reduction in GSH to GSSG ratio at 1.5 to 6 uM measured after 2 to 4 hrs by GSH/GSSG-glo assay. It counts as functional, cell-based. Particulars: dose microM 1.5-6, time hrs 2-4. Summed up: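 GSH/GSSG-Glo luminescent assay: 15,000–20,000 MIA PaCa-2 cells per well, attached overnight, treated 2 h and 4 h. Cells were lysed with total or oxidized glutathione reagent, then luciferin generation (30 min, room temperature) and detection reagents added. Luminescence was read after 15 min. Ratio was computed from net RLU as (total − GSSG)/(GSSG/2).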

In data set [5] the test system is MIA PaCa-2. Put plainly: Inhibition of colony formation in human MIA PaCa-2 cells at 0.4 to 0.8 uM measured after 7 to 9 days in presence of autophagy inhibitor chloroquine by crystal violet staining based assay. In kind it is functional, cell-based. The conditions noted are these: dose microM 0.4-0.8, time day 7-9. In short, it runs like this:
as §1

Data set [6] relates to MIA PaCa-2. Put plainly: Induction of ferroptosis in human MIA PaCa-2 cells assessed as increase in lipid peroxidation measured after 24 hrs by C11-BODIPY dye based fluorescence assay. In kind it is functional, cell-based. In short, it runs like this: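 MIA PaCa-2 cells were treated for the set time, then given 10 μM C11-BODIPY for 30 min at 37 °C and washed. Fluorescence was read at 581/591 nm (reduced dye) and 488/510 nm (oxidized dye). The intensity ratio was compared by unpaired t-test.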

Data set [7] deals with MIA PaCa-2. The data set can be described thus: Down regulation of PNPT1 expression in human MIA PaCa-2 cells at 3 times IC50 measured after 4 hrs by proteomics analysis. It counts as functional, cell-based.
Data set [8] concerns the target T1, Phospholipid hydroperoxide glutathione peroxidase GPX4 (Homo sapiens) (UniProt P36969).
T1 sequence (whole entry): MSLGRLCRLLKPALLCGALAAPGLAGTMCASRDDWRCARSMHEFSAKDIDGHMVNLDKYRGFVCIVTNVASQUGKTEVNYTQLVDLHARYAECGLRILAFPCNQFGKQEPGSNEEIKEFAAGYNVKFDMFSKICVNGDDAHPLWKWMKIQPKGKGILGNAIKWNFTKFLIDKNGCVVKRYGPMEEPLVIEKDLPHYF
The data set can be described thus: Binding affinity to GPX4 in human MIA PaCa-2 cells assessed as protein destabilization by measuring melting temperature at 100 uM measured after 1 hr by thermal shift assay (reference value: 60.34 degreeC). In kind it is cell-based.

Data set [9] concerns MIA PaCa-2. The data set can be described thus: Cytotoxicity against human MIA PaCa-2 cells transfected with GPX4 siRNA measured after 72 hrs by MTT assay. It counts as functional, cell-based.
Data set [10] has as its system MIA PaCa-2. Put plainly: Down regulation of PNPT1 gene expression in human MIA PaCa-2 cells at 3 times IC50 measured after 4 hrs by Trizol reagent based Bru labelling based gene sequence analysis. It counts as functional, cell-based. In short, it runs like this:
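Bru-seq: 2 × 10⁶ cells were seeded in duplicate and treated at 3 × IC50 for 4 h. Bromouridine (2 mM final) was added for the last 30 min at 37 °C. Total RNA was extracted in TRIzol. BrU-labelled RNA was captured with anti-BrdU magnetic beads, made into cDNA libraries and deep-sequenced.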

Data set [11] has as its system MIA PaCa-2. Put plainly: Synergistic inhibition of colony formation in human MIA PaCa-2 cells at 0.25 to 0.5 uM measured after 24 hrs in presence of napabucasin by crystal violet staining based assay. It counts as functional, cell-based. Particulars: dose microM 0.25-0.5, time 24.0 hrs. Summed up:
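Colony formation in 96-well plates seeded at 300 (MIA PaCa-2) or 600 (PANC-1) cells/well. Napabucasin, As2O3 or olaparib added 1 h before test compound; drugs on cells 24 h. Plates kept until controls were 80–90% confluent (7–9 days), then stained with 0.05% crystal violet and quantified. Synergy scored by HSA and Bliss models.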

Data set [12] is described as follows: Half life in mouse plasma at 500 uM by LC-MS/MS analysis. In kind it is ADME, cell-free. The conditions noted are these: 500 µM. In short, it runs like this: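 Compound (500 μM DMSO stock) was added at 1 μL per 500 μL pooled plasma. Samples were taken at 0, 0.17, 0.5, 1, 2 and 4 h and centrifuged at 3500 g for 10 min. Supernatant was run by LC-MS/MS. t1/2 came from the slope of ln(compound/internal standard peak area) against time.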

The nature of data set [13]: Plasma concentration in CD-1 mouse at 10 mg/kg, ip measured after 7 hrs by LC-MS/MS analysis. It counts as ADME, organism-based. Summed up:
(§2)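 CD-1 mice dosed IP at 10 mg/kg or PO at 20 mg/kg, n=2 per route. Blood taken with heparinized pipettes at 0.5, 2, 4 and 7 h and spun at 15,000 rpm for 10 min. Plasma stored at −80 °C, then measured by LC-MS/MS.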

Data set [14] in a line: Plasma concentration in CD-1 mouse at 20 mg/kg, po measured after 7 hrs by LC-MS/MS analysis. In kind it is ADME, organism-based. Summed up:
as §2

Data set [15] is described as follows: Drug metabolism in mouse plasma assessed as 7-hydroxy-6-[4-(4-methylpiperazin-1-yl)anilino]-6,7-dihydroquinazoline-5,8-dione formation at 500 uM measured after 0.5 hrs by LC-MS/MS analysis. In kind it is ADME, cell-free. Summed up: (§3)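 Compound (500 μM DMSO stock, 1 μL per 500 μL) was incubated in pooled mouse plasma. Samples were taken at 0.5 h and metabolites identified by LC-MS/MS.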

Data set [16] in a line: Drug metabolism in mouse plasma assessed as 2-amino-3-[6-[4-(4-methylpiperazin-1-yl)anilino]-5,8-dioxo-quinazolin-7-yl]sulfanyl-propanoic acid formation at 500 uM measured after 0.5 hrs by LC-MS/MS analysis. It counts as ADME, cell-free. Summed up: as §3
Data set [17] can be described thus: Drug metabolism in mouse plasma assessed as 5,8-dimethoxy-N-[4-(4-methylpiperazin-1-yl)phenyl]quinazolin-6-amine formation at 500 uM measured after 0.5 hrs by LC-MS/MS analysis. It counts as ADME, cell-free. Summed up:
as §3

The structures appear in SMILES notation. Active and inactive are the calls of the source. The rule behind the calls is not given here.

Results on 1 molecule are retold here after ChEMBL document CHEMBL4725371, “A Novel Redox Modulator Induces a GPX4-Mediated Cell Death That Is Dependent on Iron and Reactive Oxygen Species” (J Med Chem, 2020).

Sequence of Signal transducer and activator of transcription 3 (Homo sapiens) (P40763 whole entry): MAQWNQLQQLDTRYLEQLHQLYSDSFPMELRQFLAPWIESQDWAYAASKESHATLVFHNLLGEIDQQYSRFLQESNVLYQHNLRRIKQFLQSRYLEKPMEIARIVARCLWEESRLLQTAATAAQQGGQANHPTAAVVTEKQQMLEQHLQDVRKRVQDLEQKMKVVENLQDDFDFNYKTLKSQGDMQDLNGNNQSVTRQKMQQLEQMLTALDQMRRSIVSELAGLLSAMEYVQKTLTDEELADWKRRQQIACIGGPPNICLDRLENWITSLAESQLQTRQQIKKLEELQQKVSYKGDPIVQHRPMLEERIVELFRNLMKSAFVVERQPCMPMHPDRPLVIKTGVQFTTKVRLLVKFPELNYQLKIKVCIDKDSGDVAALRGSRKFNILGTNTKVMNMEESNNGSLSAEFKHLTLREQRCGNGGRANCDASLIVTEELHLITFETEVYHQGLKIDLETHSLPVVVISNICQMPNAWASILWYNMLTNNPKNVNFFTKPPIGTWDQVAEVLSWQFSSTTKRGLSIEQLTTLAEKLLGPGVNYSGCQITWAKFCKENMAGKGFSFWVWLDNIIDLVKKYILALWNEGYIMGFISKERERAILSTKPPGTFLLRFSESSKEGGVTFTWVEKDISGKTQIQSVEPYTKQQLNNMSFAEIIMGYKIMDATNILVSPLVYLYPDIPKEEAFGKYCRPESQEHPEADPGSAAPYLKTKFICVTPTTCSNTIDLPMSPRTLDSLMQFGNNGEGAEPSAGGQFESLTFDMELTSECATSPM

A word on the IC50: it is the concentration that gives 50% inhibition. Broadly, the Tm is the temperature at the midpoint of the melting transition. In turn, `CN1CCN(c2ccc(NC3=CC(=O)c4ncncc4C3=O)cc2)CC1` had a concentration for half-maximal inhibition (IC50) with MIA PaCa-2 [1] of 640 nM. Also, the inhibition result (in [2]; in the data set on MIA PaCa-2 [5]; in the data set with MIA PaCa-2 [11]) was “Active” each time. The inhibition result in the data set on MIA PaCa-2 [3] is “inactive”. The outcome with MIA PaCa-2 [4], with MIA PaCa-2 [7] and with MIA PaCa-2 [10] was Active. In the data set with MIA PaCa-2 [6], the Activity result was “Dose-dependent effect”. The melting temperature (Tm) in data set [8] amounted to 57.6 °C. In the data set with MIA PaCa-2 [9], the outcome was inactive. The molecule further registered a t1/2 in data set [12] of 6 min. Further, the figures for the concentration at 7 h in data set [13] and in [14] were 4.5 ng/mL and 23.3 ng/mL, respectively. The Drug metabolism result in [15], in data set [16] and in [17] was “Metabolite_Detected” each time.
